ChEMBL document CHEMBL1144696, “Overcoming drug resistance to heme-targeted antimalarials by systematic side chain variation of 7-chloro-4-aminoquinolines” (J Med Chem, 2008)

What was measured:
[1] = tested on: Plasmodium falciparum; assay: Antiplasmodial activity against chloroquine-resistant Plasmodium falciparum Dd2 after 72 hrs by SYBR green 1 assay; assay type: functional, organism-based; settings: Dd2, 72 h
Method in brief: (§1)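 P. falciparum growth inhibition measured by SYBR Green I intercalation. Each strain was tested separately. IC50 calculated from triplicate experiments. Values are averages of two separate determinations, each run in triplicate.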

[2] = tested on: Plasmodium falciparum; assay: Selectivity index for chloroquine-resistant Plasmodium falciparum FCB to chloroquine-sensitive Plasmodium falciparum GCO3 by SYBR green IC50 ratio; assay type: functional
[3] = tested on: Plasmodium falciparum; assay: Selectivity for chloroquine-resistant Plasmodium falciparum Dd2 over chloroquine-sensitive Plasmodium falciparum HB3 as IC50 ratio by SYBR green assay; assay type: functional
Method in brief: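 Selectivity index is IC50 for Dd2 divided by IC50 for HB3. Both IC50s come from the SYBR Green I assay, averaging two determinations each run in triplicate.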

[4] = tested on: Plasmodium falciparum; assay: Antiplasmodial activity against chloroquine-sensitive Plasmodium falciparum HB3 after 72 hrs by SYBR green 1 assay; assay type: functional, organism-based; settings: HB3, 72 h; method in brief: as §1
[5] = tested on: Plasmodium falciparum; assay: Antiplasmodial activity against chloroquine-sensitive Plasmodium falciparum GCO3 after 72 hrs by SYBR green 1 assay; assay type: functional, organism-based; settings: GCO3, 72 h; method in brief: as §1
[6] = tested on: Plasmodium falciparum; assay: Antiplasmodial activity against chloroquine-resistant Plasmodium falciparum FCB after 72 hrs by SYBR green 1 assay; assay type: functional, organism-based; method in brief: as §1

SMILES	IC50 [1]	Ratio IC50 [2]	Ratio IC50 [3]	IC50 [4]	IC50 [5]	IC50 [6]
CC(C)NC1CCC(Nc2ccnc3cc(Cl)ccc23)CC1 (centres undefined)	75.7 nM	3.89	2.42	31.3 nM	19.5 nM	66 nM
CC(C)N(CCCN(CCCN(C(C)C)C(C)C)c1ccnc2cc(Cl)ccc12)C(C)C	99.8 nM	2.45	2.26	44.1 nM	42.4 nM	104 nM
CCN(CC)CCCN(CC)CCNc1ccnc2cc(Cl)ccc12	31.2 nM			27.3 nM	37.7 nM	52.7 nM
CCN(CC)CCCNCCCCNc1ccnc2cc(Cl)ccc12	170 nM	1.36	2.34	72.5 nM	139 nM	189 nM
CCN(CC)CCCNCCCCCCNc1ccnc2cc(Cl)ccc12	269 nM	1.67	3.25	82.8 nM	129 nM	216 nM
CCN(CC)CCCNCCNc1ccnc2cc(Cl)ccc12	129 nM			29.2 nM	118 nM	146 nM
CCN(CC)CCCNCCCNc1ccnc2cc(Cl)ccc12	56.3 nM	1.14	2.06	27.3 nM	64.8 nM	73.7 nM
CC(C)N(CCCCN(CCCCN(C(C)C)C(C)C)c1ccnc2cc(Cl)ccc12)C(C)C	2550 nM	1.47	1.94	1310 nM	1510 nM	2220 nM
CCN(CC)CCCCN(CCCCN(CC)CC)c1ccnc2cc(Cl)ccc12	882 nM	2.05	1.23	716 nM	517 nM	1060 nM
CCN(CC)CCCN(CC)CCCCCNc1ccnc2cc(Cl)ccc12	43.4 nM	1.21	2.76	15.7 nM	55.2 nM	66.8 nM
CCN(CC)CCCN(CC)CCCNc1ccnc2cc(Cl)ccc12	28.1 nM	1.78	1.33	21.2 nM	27.6 nM	49.1 nM
CCN(CC)C1CCCC(Nc2ccnc3cc(Cl)ccc23)C1 (centres undefined)	80 nM	2.78	3.04	26.3 nM	40.6 nM	113 nM
CCN(CC)CCCN(CC)CCCCNc1ccnc2cc(Cl)ccc12	84.6 nM	1.78	3.52	24.1 nM	87.4 nM	156 nM
CC(C)NC1CCCC(Nc2ccnc3cc(Cl)ccc23)C1 (centres undefined)	76.1 nM	4.21	2.74	27.8 nM	26.1 nM	110 nM
CCN(CC)CCCNCCCCCNc1ccnc2cc(Cl)ccc12	103 nM	1.42	2.25	46 nM	68.7 nM	97.3 nM
CCN(CC)CCCN(CC)CCCCCCNc1ccnc2cc(Cl)ccc12	274 nM	1.5	4.36	62.9 nM	175 nM	263 nM
CCN(CC)C1CCC(Nc2ccnc3cc(Cl)ccc23)CC1 (centres undefined)	51.8 nM	1.8	2.03	25.5 nM	32 nM	57.6 nM
CCN(CC)CCCN(CCCN(CC)CC)c1ccnc2cc(Cl)ccc12	128 nM	1.92	0.68	187 nM	96.6 nM	186 nM
